From ChEMBL document CHEMBL4004805, “Tacrine-resveratrol fused hybrids as multi-target-directed ligands against Alzheimer's disease” (Eur J Med Chem, 2017)
Activity calls are given as the source filed them. The calls are words filed in the database; no cut-off is given here.

What was measured:
Acetylcholinesterase [1] = target: T1, Acetylcholinesterase (Homo sapiens, UniProt P22303); assay: Inhibition of acetylcholinesterase isolated from human red blood cells using acetylthiocholine as substrate preincubated for 5 mins followed by substrate addition measured every 2 mins by Ellman's method
Method in brief: (§1)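 Buffer was 0.1 M potassium phosphate, pH 7.4, with DTNB and enzyme (10 µL of 2.0 units/mL stock) in a 100 µL mix. Substrate was iodide salt (20 µL of 0.01 M). Inhibitor range 10-3–10-9 M. Absorbance rise read at 412 nm, 37 °C. Each concentration run in triplicate. IC50 is the concentration giving 50% loss of activity. Screening done at 10 µM before IC50 work.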

[2] = target: Cholinesterase (Homo sapiens) (UniProt P06276); assay: Inhibition of butyrylcholinesterase isolated from human plasma at 10 uM using butyrylthiocholine as substrate preincubated for 5 mins followed by substrate addition measured every 2 mins by Ellman's method; method in brief: as §1
Acetylcholinesterase [3] = target: Acetylcholinesterase (Electrophorus electricus, UniProt O42275); assay: Displacement of propidium iodide from electric eel AChE by spectrofluorometric method
Method in brief: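 Back-titration of a preformed EeAChE (2 µM)–propidium iodide (8 µM) complex in 1.0 mM Tris-HCl pH 8.0, with inhibitor added stepwise (final 8–56 µM; methanol stock). Fluorescence read at 635 nm, excitation 535 nm. Blanks were run for propidium alone, inhibitor plus propidium, and enzyme alone. KD derived by the Taylor–Lappi treatment, taking propidium KD = 0.7 µM.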

[4] = target: Amyloid-beta precursor protein (Homo sapiens) (UniProt P05067); assay: Inhibition of amyloid beta 42 (unknown origin) self aggregation at 50 uM by ThT-based fluorometric method relative to control
Method in brief: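 Pretreated Aβ42 (50 µM final) was incubated at 30 °C in 10 mM phosphate buffer pH 8.0 with 10 mM NaCl, with or without inhibitor (50 µM). Samples were then diluted in 50 mM glycine-NaOH pH 8.5 containing 1.5 µM ThT. Fluorescence (ex 446/em 490 nm) was scanned for 300 s, plateau values averaged minus ThT background, giving % inhibition.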

[5] = Antioxidant activity of the compound assessed as DPPH radical scavenging activity after 30 mins; type: functional
Method in brief: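 DPPH (0.2 mM solution) was mixed 1:1 in methanol with compound (10-3–10-6 M). After 30 min at laboratory temperature, absorbance was read at 517 nm. Triplicates per concentration; EC50 is the concentration giving a 50% decrease in DPPH activity.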

[6] = Neurotoxicity against Wistar rat primary cerebellar granule neurons assessed as decrease in cell survival at 5 uM after 24 hrs by MTT assay; type: toxicity, cell-based; details: primary cerebellar granule neuron
Method in brief: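 Cerebellar granule neurons came from 7-day-old Wistar rat pups, plated on poly-L-lysine in BME with 10% FBS and 25 mM KCl. Cytosine arabinoside (10 µmol/L) was added at 16 h. At 7 DIV, cells were moved to serum-free medium and exposed to 0–50 µM compound for 24 h. Survival was read by MTT at 570 nm as % of control; mean ± SE, four experiments at least in quadruplicate.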

HepG2 = assay: Hepatotoxicity against human HepG2 cells assessed as decrease in cell viability at 5 to 50 uM after 24 hrs by MTT assay; type: toxicity, cell-based; details: hepg2, 24 h
Method in brief: (§2)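 HepG2 cells in high-glucose DMEM with 10% FBS were seeded at 8 x 10^3 cells/well, then exposed to 0–50 µM compound for 24 h in serum-free medium. MTT (0.1 mg/mL) was added for 20 min at 37 °C in the dark, formazan dissolved in Tris-HCl/5% Triton X-100, absorbance read at 570 nm. Viability as % of control; mean ± SE, four experiments at least in quadruplicate.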

Acetylcholinesterase [7] = target: T1, Acetylcholinesterase; assay: Inhibition of acetylcholinesterase isolated from human red blood cells at 10 uM using acetylthiocholine as substrate preincubated for 5 mins followed by substrate addition measured every 2 mins by Ellman's method; method in brief: as §1
[8] = Neurotoxicity against Wistar rat primary cerebellar granule neurons assessed as decrease in cell survival at 25 to 50 uM after 24 hrs by MTT assay; type: toxicity, cell-based; details: primary cerebellar granule neuron
[9] = target: Cholinesterase (Homo sapiens) (UniProt P06276); assay: Inhibition of butyrylcholinesterase isolated from human plasma up to 100 uM using butyrylthiocholine as substrate preincubated for 5 mins followed by substrate addition measured every 2 mins by Ellman's method; method in brief: as §1
[10] = Hepatotoxicity against human HepG2 cells assessed as cell viability at 5 to 50 uM after 24 hrs by MTT assay relative to control; type: toxicity, cell-based; details: read-out: Activity; method in brief: as §2
[11] = Neurotoxicity against Wistar rat primary cerebellar granule neurons assessed as decrease in cell survival at 5 to 50 uM after 24 hrs by MTT assay; type: toxicity, cell-based; details: primary cerebellar granule neuron
Astrocyte [12] = assay: Antineuroinflammatory activity against LPS-induced Wistar rat primary astrocytes assessed as decrease in nitrite production after 24 hrs by Griess method; type: functional, cell-based
Method in brief: (§3)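 Microglia (shaken off) and astrocytes (trypsinized remainder) came from newborn Wistar rat cortical mixed glia grown 10–13 days. Cells were co-treated 24 h with LPS and compound (10–50 µM). Nitrite in the medium was measured by Griess reaction (sulfanilamide 5 mM, NEDA 40 mM) against a NaNO2 standard curve. Mean ± SE of 3 experiments, each at least in quadruplicate.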

Microglia [13] = assay: Antineuroinflammatory activity against LPS-induced Wistar rat primary microglia cells assessed as decrease in nitrite production after 24 hrs by Griess method; type: functional, cell-based; method in brief: as §3
Astrocyte [14] = assay: Immunomodulatory activity in LPS-induced Wistar rat primary astrocytes assessed as decrease in iNOS expression at 10 to 50 uM after 24 hrs by Western blot method; type: functional, cell-based
Method in brief: (§4)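 Rat primary microglia or astrocytes were exposed 24 h to LPS with compound (0–50 µM), then lysed; protein was measured by Lowry. Immunoblots used anti-iNOS, anti-TREM2 or anti-MRC1 with GAPDH as loading control, read by ECL and densitometry. Values are % of LPS alone; mean ± SE of 3 experiments.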

Microglia [15] = assay: Immunomodulatory activity in LPS-induced Wistar rat primary microglia cells assessed as decrease in iNOS expression at 10 to 50 uM after 24 hrs by Western blot method; type: functional, cell-based; method in brief: as §4
Primary glial cell [16] = assay: Immunomodulatory activity in LPS-induced Wistar rat primary glial cells assessed as decrease in MRC1 expression at 10 to 50 uM after 24 hrs by Western blot method; type: functional, cell-based; method in brief: as §4
Primary glial cell [17] = assay: Immunomodulatory activity in LPS-induced Wistar rat primary glial cells assessed as decrease in TREME2 expression after 24 hrs by Western blot method; type: functional, cell-based; method in brief: as §4
Primary glial cell [18] = assay: Immunomodulatory activity in LPS-induced Wistar rat primary glial cells assessed as decrease in TREME2 mRNA expression after 24 hrs; type: functional, cell-based
Primary glial cell [19] = assay: Immunomodulatory activity in LPS-induced Wistar rat primary glial cells assessed as decrease in iNOS mRNA expression after 24 hrs; type: functional, cell-based

Amyloid-beta precursor protein (Homo sapiens), sequence (P05067 whole entry): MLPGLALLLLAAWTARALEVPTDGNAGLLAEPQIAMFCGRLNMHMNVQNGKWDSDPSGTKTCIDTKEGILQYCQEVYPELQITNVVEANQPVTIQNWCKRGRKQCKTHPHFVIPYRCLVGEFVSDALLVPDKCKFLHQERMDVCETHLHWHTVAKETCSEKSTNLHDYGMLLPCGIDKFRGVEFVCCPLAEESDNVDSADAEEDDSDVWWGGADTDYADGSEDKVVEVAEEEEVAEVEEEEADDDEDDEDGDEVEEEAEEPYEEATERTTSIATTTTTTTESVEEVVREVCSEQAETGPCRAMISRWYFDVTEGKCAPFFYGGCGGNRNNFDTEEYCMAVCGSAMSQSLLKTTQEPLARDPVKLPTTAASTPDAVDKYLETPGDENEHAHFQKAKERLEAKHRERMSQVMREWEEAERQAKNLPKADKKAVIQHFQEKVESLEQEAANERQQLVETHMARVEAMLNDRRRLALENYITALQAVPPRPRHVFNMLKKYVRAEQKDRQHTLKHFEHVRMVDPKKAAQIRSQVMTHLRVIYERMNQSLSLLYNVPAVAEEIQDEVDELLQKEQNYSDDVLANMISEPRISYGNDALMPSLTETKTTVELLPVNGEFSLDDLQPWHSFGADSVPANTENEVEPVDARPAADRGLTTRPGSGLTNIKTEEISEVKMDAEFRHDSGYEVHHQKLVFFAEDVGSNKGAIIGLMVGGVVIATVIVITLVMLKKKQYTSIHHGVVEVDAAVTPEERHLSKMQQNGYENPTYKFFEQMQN
Cholinesterase (Homo sapiens), sequence (P06276 whole entry): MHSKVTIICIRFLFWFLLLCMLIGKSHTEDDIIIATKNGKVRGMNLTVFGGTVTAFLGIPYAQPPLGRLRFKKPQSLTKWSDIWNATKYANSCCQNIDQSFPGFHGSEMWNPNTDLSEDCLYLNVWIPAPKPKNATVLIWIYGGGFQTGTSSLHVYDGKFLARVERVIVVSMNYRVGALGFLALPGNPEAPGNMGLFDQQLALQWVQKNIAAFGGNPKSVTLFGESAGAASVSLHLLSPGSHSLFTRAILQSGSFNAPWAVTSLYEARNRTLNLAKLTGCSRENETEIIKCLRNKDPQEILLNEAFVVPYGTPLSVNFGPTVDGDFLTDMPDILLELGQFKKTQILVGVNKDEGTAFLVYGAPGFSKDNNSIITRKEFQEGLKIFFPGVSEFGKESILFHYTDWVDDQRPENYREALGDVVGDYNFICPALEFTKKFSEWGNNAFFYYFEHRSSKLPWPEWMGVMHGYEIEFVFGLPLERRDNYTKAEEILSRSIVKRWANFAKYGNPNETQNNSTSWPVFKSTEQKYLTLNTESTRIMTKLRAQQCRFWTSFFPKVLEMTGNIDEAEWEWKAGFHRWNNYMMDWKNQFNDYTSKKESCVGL
T1 sequence (P22303 whole entry): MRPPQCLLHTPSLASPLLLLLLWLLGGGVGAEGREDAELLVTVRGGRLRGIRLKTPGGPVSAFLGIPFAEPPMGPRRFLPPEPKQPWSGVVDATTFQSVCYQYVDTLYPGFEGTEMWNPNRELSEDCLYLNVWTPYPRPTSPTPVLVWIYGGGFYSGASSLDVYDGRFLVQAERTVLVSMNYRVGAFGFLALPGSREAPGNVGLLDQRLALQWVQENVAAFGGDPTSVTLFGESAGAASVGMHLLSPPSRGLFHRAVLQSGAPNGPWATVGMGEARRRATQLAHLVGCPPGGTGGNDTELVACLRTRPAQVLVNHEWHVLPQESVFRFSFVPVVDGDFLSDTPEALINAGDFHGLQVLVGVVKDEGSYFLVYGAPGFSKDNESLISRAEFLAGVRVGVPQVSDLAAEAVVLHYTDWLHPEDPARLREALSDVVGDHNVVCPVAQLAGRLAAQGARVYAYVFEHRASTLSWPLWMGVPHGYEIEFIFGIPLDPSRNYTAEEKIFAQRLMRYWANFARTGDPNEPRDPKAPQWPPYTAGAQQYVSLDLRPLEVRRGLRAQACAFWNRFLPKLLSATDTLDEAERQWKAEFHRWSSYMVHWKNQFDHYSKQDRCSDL
Acetylcholinesterase (Electrophorus electricus, UniProt O42275), sequence (O42275 whole entry): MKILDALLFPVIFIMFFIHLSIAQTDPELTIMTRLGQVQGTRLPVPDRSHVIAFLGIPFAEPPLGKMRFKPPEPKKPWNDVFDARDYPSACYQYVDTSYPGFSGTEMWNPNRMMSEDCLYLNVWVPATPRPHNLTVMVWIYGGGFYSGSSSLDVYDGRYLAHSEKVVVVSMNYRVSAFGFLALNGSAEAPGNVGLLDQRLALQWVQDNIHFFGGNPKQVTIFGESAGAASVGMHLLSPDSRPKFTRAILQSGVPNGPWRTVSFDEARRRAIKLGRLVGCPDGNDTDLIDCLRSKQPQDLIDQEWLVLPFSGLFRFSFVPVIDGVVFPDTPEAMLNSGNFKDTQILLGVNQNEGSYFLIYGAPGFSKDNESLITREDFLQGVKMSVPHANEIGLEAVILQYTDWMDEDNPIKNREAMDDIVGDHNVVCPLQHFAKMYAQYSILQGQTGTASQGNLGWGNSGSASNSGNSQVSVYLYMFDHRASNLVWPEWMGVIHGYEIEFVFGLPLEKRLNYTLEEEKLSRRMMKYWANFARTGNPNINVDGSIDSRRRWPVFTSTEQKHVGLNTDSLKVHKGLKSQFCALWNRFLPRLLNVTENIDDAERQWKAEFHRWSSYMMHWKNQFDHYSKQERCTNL

Row | Compound | IC50 (Acetylcholinesterase [1]) [µM] | inhibition [2] | inhibition [4] [%] | EC50 [5] [µM] | Activity [6] | Activity (HepG2) | inhibition (Acetylcholinesterase [7]) | also measured
1 | COc1cc(CCc2ccc(Nc3c4c(nc5cc(Cl)ccc35)CCCC4)cc2)cc(OC)c1 | 0.8 | inactive | 17.6 | 155 | Toxic | Toxic |  | Kd (Acetylcholinesterase [3]): 7.31 µM
2 | COc1cc(/C=C/c2ccc(Nc3c4c(nc5ccccc35)CCCC4)cc2)cc(OC)c1 |  | inactive |  |  |  | Toxic | inactive | Activity [8]: Toxic
3 | COc1cc(CCc2ccc(Nc3c4c(nc5ccccc35)CCCC4)cc2)cc(OC)c1 | 14.2 | inactive |  |  | Toxic | Toxic |  | 
4 | Oc1ccc(/C=C/c2cc(O)cc(O)c2)cc1 [RESVERATROL] |  |  | 30 | 25.6 |  | Non-Toxic | inactive | inhibition [9]: inactive
5 | COc1cc(CCc2ccc(Nc3c4c(nc5ccc(OC)cc35)CCCC4)cc2)cc(OC)c1 |  | inactive |  |  | Toxic | Toxic | inactive | 
6 | CC(=O)N[C@@H](CS)C(=O)O [ACETYLCYSTEINE] |  |  |  | 28 |  |  |  | 
7 | Cc1c(C)c2c(c(C)c1O)CCC(C)(C(=O)O)O2 (stereo unspecified) [TROLOX] |  |  |  | 16.2 |  |  |  | 
8 | COc1ccc2nc3c(c(N)c2c1)CCCC3 |  |  | < 5 |  |  |  |  | 
9 | COc1cc(/C=C/c2ccc(Nc3c4c(nc5cc(Cl)ccc35)CCCC4)cc2)cc(OC)c1 |  | inactive | 21.6 |  | Toxic |  | inactive | viability at 24 h, up to 50 µM [10]: 70%
10 | COc1cc(/C=C/c2ccc(Nc3c4c(nc5ccc(OC)cc35)CCCC4)cc2)cc(OC)c1 |  | inactive |  |  | Toxic | Toxic | inactive | 
11 | Oc1cc(O)cc(CCc2ccc(Nc3c4c(nc5cc(Cl)ccc35)CCCC4)cc2)c1 | 1.3 | inactive | 37.3 | > 5000 |  | Toxic |  | Activity [8]: Toxic
12 | Oc1cc(O)cc(/C=C/c2ccc(Nc3c4c(nc5cc(Cl)ccc35)CCCC4)cc2)c1 | 8.8 | inactive | 31.2 | > 5000 |  | Toxic |  | Activity [11]: Non-Toxic; Activity (Astrocyte [12]): Dose-dependent effect; Activity (Microglia [13]): Dose-dependent effect; Activity (Astrocyte [14]): Active; Activity (Microglia [15]): Active; Activity (Primary glial cell [16]): Active; Activity (Primary glial cell [17]): Dose-dependent effect; Activity (Primary glial cell [18]): Active; Activity (Primary glial cell [19]): Active
